In ChEMBL document CHEMBL1158426, “Semisynthesis and pharmacological activities of Tetrac analogs: angiogenesis modulators” (Bioorg Med Chem Lett, 2009):

Assays:
[1] = species on record: Gallus gallus; assay: Antiangiogenic activity in chicken embryo chorioallantoic membrane model assessed as inhibition of FGF-induced angiogenesis at 1 uM treated 1 hr after FGF challenge measured after 48 hrs relative to control; format: functional, tissue-based
In short: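 Live chick chorioallantoic membrane was exposed to FGF with or without test agent, with PBS as a control. New vessel formation was scored as branch points and reported as mean ± SEM, n = 8. Percent inhibition was calculated against the FGF control.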

[2] = species on record: Mus musculus; assay: Antiangiogenic activity in […] mouse assessed as inhibition of FGF-induced angiogenesis at 10 ug/Matrigel plug measured after 15 days of Matrigel injection using […] reagent staining by ELISA; format: functional; conditions: in the assay text read “after 14 days” for “after 15 days”
In short: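 Mice housed 4 per cage at 20–24 °C, 60–70% humidity, 12 h light/dark, food and water ad libitum, with 5 days' acclimation. Matrigel thawed overnight at 4 °C, kept on ice, injected subcutaneously with FGF. Dissected plugs were stripped of peritoneum, homogenized in ddH₂O for 5–10 min, and spun at 4000 rpm for 10 min. Supernatant was mixed with Drabkin's reagent for 15–30 min at room temperature for hemoglobin measurement.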

[3] = Dissociation constant, pKa of the compound; format: physicochemical

SMILES | inhibition [1] [%] | inhibition (INH) [2] [%] | pKa [3]
O=C(O)Cc1cc(I)c(Oc2cc(I)c(O)c(I)c2)c(I)c1 [TETRAC] | 85 | 90 | 4.3
CC(C)[Si](OC(=O)Cc1cc(I)c(Oc2cc(I)c(O)c(I)c2)c(I)c1)(C(C)C)C(C)C | 75 | 104 | 
CC(C)(C)OC(=O)Cc1cc(I)c(Oc2cc(I)c(O)c(I)c2)c(I)c1 | 88 | 95 | 
O=C(Cc1cc(I)c(Oc2cc(I)c(OCC3CO3)c(I)c2)c(I)c1)OCC1CO1 (configuration not stated) | 31 | 100 | 
O=C(Cc1cc(I)c(Oc2cc(I)c(O)c(I)c2)c(I)c1)N1CCCCC1 | 15 | 104 | 
CC(C)[Si](OC(=O)Cc1cc(I)c(Oc2cc(I)c(OCC3CO3)c(I)c2)c(I)c1)(C(C)C)C(C)C (configuration not stated) | 96 | 100 | 
O=C(O)Cc1cc(I)c(Oc2cc(I)c(OCC3CO3)c(I)c2)c(I)c1 (configuration not stated) | 62 | 100 | 
O=C(Cc1cc(I)c(Oc2cc(I)c(OCC3CO3)c(I)c2)c(I)c1)N1CCCCC1 (configuration not stated) | 44 | 80 | 
